Consider 60 molecules from PubChem BioAssay AID624466 (The Scripps Research Institute Molecular Screening Center, 2012).

Values joined by “and” are separate entries in the source; they are usually repeats but may differ in a detail not shown here. Equal entries are not always repeated. Among all 360,000 compounds or so, about 5,400 (1.5%) were called active. The sample holds actives, similar compounds and a random draw of the others, so the mix is not that of the screen.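 The calls were made as follows: active = inhibition above a per-plate cutoff, the mean inhibition of test compounds on that plate plus 3 SD (cut at about 49% in these data); inactive = the rest.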

Chain of Trace amine-associated receptor 1 (Homo sapiens) (Q96RJ0 whole entry, looked up): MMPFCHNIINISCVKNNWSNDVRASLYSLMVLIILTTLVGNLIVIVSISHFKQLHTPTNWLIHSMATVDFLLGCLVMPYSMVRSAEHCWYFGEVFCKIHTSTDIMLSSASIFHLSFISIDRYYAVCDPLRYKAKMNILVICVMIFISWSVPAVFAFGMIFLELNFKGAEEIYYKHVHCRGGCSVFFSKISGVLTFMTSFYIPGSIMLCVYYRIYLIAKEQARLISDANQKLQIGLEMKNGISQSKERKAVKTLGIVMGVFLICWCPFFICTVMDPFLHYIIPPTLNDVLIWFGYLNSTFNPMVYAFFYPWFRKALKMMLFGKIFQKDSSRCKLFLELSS

The target in the test is Trace amine-associated receptor 1 (Homo sapiens) (UniProt Q96RJ0). In words: human TAAR1 antagonists, primary screen, Fluo-8 calcium fluorescence, CHO RD-HGA16 cells (AID 624466).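 Also: 0% = DMSO plus EC80 beta-PEA response and 100% = DMSO alone without agonist.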 As to conditions: CHO RD-HGA16 TAAR1, Fluo-8 calcium fluorescence, antagonist; at 3 µM; active compounds read high. The gist of the method:
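Test system: CHO RD-HGA16 cells bearing hTAAR1 | Reagent: β-PEA, EC80 | Compound dosing: 3 µM, single point | Schedule: Dye loading 75 min at 37 °C, then 30 min room temperature | Signal: Calcium fluorescence with Fluo-8 | Evaluation: Percent inhibition of PEA-evoked calcium signal, max/basal emission ratio | Control set: DMSO-only wells and EC80 β-PEA-stimulated wells | Repeats: Singlicate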
What is called inhibition is the change of the read-out against control, counted positive when it falls. `O=C1NC(=O)C(C/C=C/c2ccccc2)C(=O)N1`: the inhibition is 9.88% (inactive).
As for `O=c1[nH]c2ccccc2n1C1CCN(C(c2ccnc3ccccc23)c2nnnn2Cc2ccccc2)CC1` (stereo not given), the figure is 54.6% (active); as for `Cc1cc(-c2ccc(N)c(C)c2)ccc1N`, 6.17% (inactive).
In the case of `O=c1[nH]c2ccccc2n1C1CCN(C(c2ccccc2)c2nnnn2Cc2ccccc2)CC1` (stereo not given), the inhibition is 52.2% (active).
On to `Cc1ccc(Cn2nnnc2CN2CCC(n3nnc4ccccc43)CC2)cc1`, for which the inhibition was -2.23% (inactive).
With `CC12CCC3C(CCC4CC(=O)CCC43C)C1CC(=NO)C2=O` (stereo not given) the figure was -3.38% (inactive); with `CC(Cc1ccccc1)NCCC(c1ccccc1)c1ccccc1` (stereo not given), 45.6% (inactive); with `COC(=O)N1C(c2ccccc2)C1c1ccccc1` (stereo not given), 2.76% (inactive).
`COC(=O)C1=C(c2ccc(OCc3ccccc3)cc2)C[C@@H]2CC[C@H]1N2C(=O)NCc1ccc(Cl)cc1`: the inhibition was -21.6% (inactive).
With `COC(=O)C1=C(c2ccc(F)cc2OCc2ccccc2)C[C@@H]2CC[C@H]1N2C(=O)NCc1ccc(C(C)(C)C)cc1` the figure was 12.1% (inactive); with `CC(=O)c1c(O)n(C2CCCCCC2)c(=O)[nH]c1=O`, -7.9% (inactive); with `O=C1NCN(c2ccccc2)C12CCN(C(c1cccs1)c1nnnn1C1CCCCC1)CC2` (stereo not given), 8.02% (inactive).
With `COc1ccc(CN2CCN(c3ccccc3F)CC2)c(OC)c1` the figure was -21.7% (inactive); with `CS(=O)(=O)N1CCC2CCNC2C1` (stereo not given), -17.4% (inactive).
As for `CCN(CC)C(=O)[C@@H]1C=C2c3cccc4[nH]c(Br)c(c34)C[C@H]2N(C)C1`, the figure is -12.3% (inactive).
With `O=C1C2(Cl)C3(Cl)C4(Cl)C(Cl)(Cl)C5(Cl)C3(Cl)C1(Cl)C5(Cl)C24Cl` (stereo not given), the inhibition was 64.1% (active).
As for `COC(=O)C1=C(c2ccc(F)cc2OCc2ccccc2)C[C@@H]2CC[C@H]1N2C(=O)NCc1ccc2[nH]ccc2c1`, the figure is 29.6% (inactive).
As for `O=c1[nH]c(=O)n(CCc2ccc(F)cc2)c(O)c1/C=N/N1CCCCC1`, the figure is -33.7% (inactive); as for `CSc1nc2ccc(C)cc2c(=O)n1-c1cccnc1`, -37.6% (inactive).
With `CC(C)(C)c1ccc(OC(=O)N2CCCCC2)cc1` the figure was 21.5% (inactive); with `COC(=O)C1=C(c2ccc(Cl)c(C(F)(F)F)c2)C[C@@H]2CC[C@H]1N2C(=O)NC1CC1`, 36.7% (inactive); with `COC(=O)C1=C(c2ccccc2OCc2ccccc2)C[C@@H]2CC[C@H]1N2C(=O)NCc1ccc(OC)cc1`, 56.6% (active).
As for `CN1CCC(OC(=O)c2cccc(F)c2)CC1`, the inhibition was -5.85% (inactive).
As for `COc1cc(C(c2c(O)c3ccccc3oc2=O)c2c(C)n(C)n(-c3ccccc3)c2=O)ccc1O` (stereo not given), the figure is 3.68% (inactive).
With `COc1cc(OC)cc(C(=O)NCCN2CCC3(CC2)C(=O)NCN3c2ccccc2)c1` the figure was -2.28% (inactive); with `COc1ccc2c(c1)[C@@]13CCCCC1[C@@H](C2)NCC3` (stereo not given in full), 2.15% (inactive).
As for `c1ccc(CCNC2CCCCCC2)cc1`, the figure is 85.7% (active); as for `O=S(=O)(c1ccccc1)N1CCC2CCNC2C1` (stereo not given), -13.7% (inactive).
`CC(C)c1ccc(O)c(CN2CCN(c3ccccc3)CC2)c1`: the inhibition was -1.33% (inactive).
As for `Brc1ccc2c(c1)CNCc1cnnn1-2`, the figure is -22.5% (inactive); as for `CCCCCCN=C(CC)c1c(O)n(CCCC)c(=O)[nH]c1=O`, 4.8% (inactive); as for `CCN(CC)C(=O)Oc1ccc(NC(=O)N2CCOCC2)cc1`, -5.87% (inactive).
As for `COC(=O)C1=C(c2ccc(F)cc2OCc2ccccc2)C[C@@H]2CC[C@H]1N2C(=O)NCc1ccc(Cl)cc1`, the figure is 52.3% (active); as for `COC(=O)C1=C(c2cccc(OCc3ccccc3)c2)C[C@@H]2CC[C@H]1N2C(=O)NCc1ccc(Br)cc1`, -0.83% (inactive); as for `O=c1[nH]c(=O)n(-c2ccccc2)c(O)c1C=NC12CN3CN(CN(C3)C1)C2`, 3.93% (inactive).
`CC(Cc1ccccc1)NC=O` (stereo not given): the inhibition is 74.1% (active).
With `c1cc2c(cc1CCNC1CCCCCC1)OCO2` the figure was -6.33% (inactive); with `CSCCC(c1nnnn1C(C)(C)C)N1CCC(n2c(=O)[nH]c3ccccc32)CC1` (stereo not given), 52.1% (active).
As for `Cn1c(O)c(C=NCCCC(=O)O)c(=O)n(C)c1=O`, the figure is -5.57% (inactive); as for `COC(=O)C1=C(c2ccc(OCc3ccccc3)cc2)C[C@@H]2CC[C@H]1N2C(=O)NCc1cccc(F)c1`, -9.38% (inactive); as for `COC(=O)C1=C(c2ccc(F)cc2OCc2ccccc2)C[C@@H]2CC[C@H]1N2C(=O)NCc1ccc(OC)c(OC)c1`, 60.1% (active).
As for `OC(CNC1CCCCC1)c1ccccc1` (stereo not given), the figure is -11.8% (inactive); as for `Oc1ccc2c3c1OC1[C@H](O)CC[C@@]4(O)[C@@H](C2)N(CC2CC2)CC[C@]314` (stereo not given in full), -34.9% (inactive) and -15.5% (inactive); as for `CCCCC(=O)N/N=C/c1c(O)n(CCC2=CCCCC2)c(=O)[nH]c1=O`, -20.4% (inactive).
As for `CCCCC(=O)N/N=C/c1c(O)n(CC)c(=S)n(CC)c1=O`, the inhibition is 63.8% (active).
With `CN(C)/C=C(\C=[N+](C)C)c1[nH]ncc1[N+](=O)[O-]` the figure was -2.16% (inactive); with `c1ccc(CCN2CCC3(CC2)OCCO3)cc1`, -16.1% (inactive).
With `Cc1cc(N2CCNC[C@@H]2C)ccc1N1CC[C@H](O)C1` the figure was -25.4% (inactive); with `CCCCCn1c(=O)c(C(=O)NCc2ccccn2)c(O)c2ccccc21`, 9.96% (inactive); with `CCC(=NCCc1ccccc1)c1c(O)n(C2CCCCC2)c(=O)[nH]c1=O`, 60.3% (active).
As for `CC(=O)Nc1ccc(C(=O)C(Cc2ccccc2)N(C)C)cc1` (stereo not given), the figure is -13.4% (inactive).
On to `COC(=O)C1=C(c2ccc(-c3ccccc3)c(F)c2)C[C@@H]2CC[C@H]1N2C(=O)NCc1ccc(F)cc1`, for which the inhibition was -7.93% (inactive).
As for `CCOC(=O)C1SC2(C(F)(F)C(F)F)CC1(O)c1c(c(OC)c3occc3c1OC)O2` (stereo not given), the figure is 65.5% (active); as for `CCC(C)NC1(c2ccccc2)CCCCC1` (stereo not given), -0.42% (inactive); as for `CC[N+]1(C)CCCC(OC(=O)C(O)(c2ccccc2)c2ccccc2)C1` (stereo not given), -0.72% (inactive).
With `Cc1cccc(NC(=O)OC2CN3CCC2CC3)c1` (stereo not given) the figure was -7.58% (inactive); with `COc1ccccc1-n1c(O)c(C=NC2CC2)c(=O)[nH]c1=O`, 5.89% (inactive).
Consider `Clc1ccc([C@@H]2CC3CCC2N3)cn1` (stereo not given in full), for which the inhibition was -10.7% (inactive).
As for `COc1ccc(-n2nnnc2C(c2cccc3ccccc23)N2CCC(n3c(=O)[nH]c4ccccc43)CC2)cc1` (stereo not given), the figure is 40.3% (inactive); as for `COC1=CC=C2[C@H]3Cc4ccc(OC)c5c4[C@@]2(CCN3C)C1O5` (stereo not given in full), -0.15% (inactive).
